Activity calls are given as the source filed them. No cut-off for these calls is given here.

Data on five molecules can be found in ChEMBL document CHEMBL4390639, “Design, Synthesis, and Biological Evaluation of Novel Allosteric Protein Disulfide Isomerase Inhibitors” (J Med Chem, 2019).

The subject of test [1] is U-87 MG. The experiment in a line: Cytotoxicity against human U87MG cells assessed as inhibition of cell growth measured after 72 hrs by MTT assay. In kind it is functional, cell-based, U-87MG ATCC. The conditions noted are these: Homo sapiens, U-87 MG, 72 h; read-out: IC50. An outline of the steps:
(§1)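 A172 and NU04 cells were seeded at 4000 cells/well and U87MG at 5000 cells/well, incubated overnight at 37 °C, 5% CO2, then exposed to compound or vehicle for 72 h. MTT (3 mg/mL) was added for 4 h, formazan was dissolved in DMSO, and absorbance was read at 570 nm. IC50 came from nonlinear regression; mean ± SD of at least three experiments.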
On the technique in general: Tetrazolium dyes change colour on reduction, which living cells bring about.

The subject of test [2] is A 172. Briefly: Cytotoxicity against human A172 cells assessed as inhibition of cell growth measured after 72 hrs by MTT assay. The format is functional, cell-based. The conditions noted are these: Homo sapiens, A 172, 72 h; read-out: IC50. In outline: as §1
The nature of test [3]: Cytotoxicity against human NU04 cells assessed as inhibition of cell growth measured after 72 hrs by MTT assay. The format is functional, cell-based. The conditions noted are these: Homo sapiens, 72 h; read-out: IC50. An outline of the steps:
as §1

In test [4] the test system is U-87 MG. The experiment in a line: Inhibition of colony formation in human U87MG cells […] by crystal violet staining based assay. In kind it is functional, cell-based. The conditions noted are these: U-87MG ATCC. An outline of the steps:
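Clonogenicity: U87MG cells seeded at 200 cells/well, left overnight, treated 24 h, then medium replaced and cells grown ten days. Stained 30 min with crystal violet, washed, imaged; normalized well intensity from three independent experiments.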

Test [5] in a line: Therapeutic ratio of IC50 for HFF1 cells to IC50 for human NU04 cells. In outline:
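Ratio of two growth-inhibition IC50s, HFF-1 normal human fibroblasts over NU04 glioma cells. Cells were grown as monolayers at 37 °C in 5% CO2, with NU04 seeded at 4000 cells/well. After overnight attachment, cells were exposed to compound or vehicle for 72 h. MTT (3 mg/mL) was added for 4 h, and formazan dissolved in DMSO was read at 570 nm. IC50s came from nonlinear regression of log concentration-response curves, with at least three independent experiments.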

Test [6] addresses T1, Protein disulfide-isomerase (Homo sapiens, UniProt P07237). The experiment in a line: Binding affinity to recombinant human N-terminal His-tagged PDI expressed in Escherichia coli BL21 (DE3) pLysS assessed as change in melting temperature at 100 uM by ROX dye based thermal shift assay. In outline: (§2)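 Purified wild-type, C53S/C397S or H256A PDI at 0.5 mg/mL in 50 mM Tris, pH 7.0, with or without 100 μM compound, was mixed with ROX dye in a 20 µL well. DMSO (5% in buffer) was the control. Samples were heated 25–99 °C at 1 °C/min, and the Boltzmann melting temperature shift versus DMSO was reported. Mean ± SD of three experiments.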
Target sequence in this assay (P07237 18-508 limits assumed): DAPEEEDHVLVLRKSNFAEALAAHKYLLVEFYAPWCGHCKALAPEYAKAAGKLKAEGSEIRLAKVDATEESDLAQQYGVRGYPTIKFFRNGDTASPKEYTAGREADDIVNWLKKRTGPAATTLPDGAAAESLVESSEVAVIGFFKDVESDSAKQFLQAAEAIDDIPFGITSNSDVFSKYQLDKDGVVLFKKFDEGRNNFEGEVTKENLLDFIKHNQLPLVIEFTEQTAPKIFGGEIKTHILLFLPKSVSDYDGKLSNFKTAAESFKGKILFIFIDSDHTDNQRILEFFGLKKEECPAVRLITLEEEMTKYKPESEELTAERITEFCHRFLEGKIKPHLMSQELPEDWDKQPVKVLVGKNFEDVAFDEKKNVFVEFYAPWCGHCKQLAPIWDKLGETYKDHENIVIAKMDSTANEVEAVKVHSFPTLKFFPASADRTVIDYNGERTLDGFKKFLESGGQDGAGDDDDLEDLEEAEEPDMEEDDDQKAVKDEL

Test [7] concerns Protein disulfide-isomerase (Homo sapiens), P07237 [H256A]. The experiment in a line: Binding affinity to recombinant human N-terminal His-tagged PDI H256A mutant expressed in Escherichia coli BL21 (DE3) pLysS assessed as change in melting temperature at 100 uM by ROX dye based thermal shift assay. In outline: as §2
Sequence of Protein disulfide-isomerase (Homo sapiens), P07237 [H256A] (P07237 whole entry H256A): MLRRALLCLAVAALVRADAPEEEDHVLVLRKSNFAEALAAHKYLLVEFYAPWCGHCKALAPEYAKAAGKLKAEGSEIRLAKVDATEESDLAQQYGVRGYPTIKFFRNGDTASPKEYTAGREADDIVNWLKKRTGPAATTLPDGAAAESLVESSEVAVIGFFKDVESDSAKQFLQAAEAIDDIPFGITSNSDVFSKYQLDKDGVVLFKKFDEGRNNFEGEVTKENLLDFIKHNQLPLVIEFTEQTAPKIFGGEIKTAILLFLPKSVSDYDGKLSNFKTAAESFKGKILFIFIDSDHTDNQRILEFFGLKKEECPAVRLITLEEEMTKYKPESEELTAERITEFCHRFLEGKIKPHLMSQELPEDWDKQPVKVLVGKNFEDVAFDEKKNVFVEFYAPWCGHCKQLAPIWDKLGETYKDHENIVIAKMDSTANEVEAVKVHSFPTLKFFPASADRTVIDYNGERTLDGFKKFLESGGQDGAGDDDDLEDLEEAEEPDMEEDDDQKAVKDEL
Test [8] deals with Protein disulfide-isomerase (Homo sapiens), P07237 [C53S,C397S]. Briefly: Binding affinity to recombinant human N-terminal His-tagged PDI C53S/C397S double mutant expressed in Escherichia coli BL21 (DE3) pLysS assessed as change in melting temperature at 100 uM by ROX dye based thermal shift assay. In outline: as §2
Sequence of Protein disulfide-isomerase (Homo sapiens), P07237 [C53S,C397S] (P07237 whole entry C53S/C397S): as the sequence (P07237 whole entry H256A) above, with C53S, A256H, C397S counted along it
The target in test [9] is T1, Protein disulfide-isomerase. Briefly: Binding affinity to recombinant human N-terminal His-tagged PDI expressed in Escherichia coli BL21 (DE3) pLysS by isothermal titration calorimetry. (In general: In ITC the heat of successive injections is recorded.)
Target sequence in this assay (P07237 whole entry): as the sequence (P07237 whole entry H256A) above, with A256H counted along it
Test [10] has as its target Eukaryotic translation initiation factor 2 subunit 1 (Homo sapiens) (UniProt P05198). Briefly: Induction of EIF2alpha phosphorylation in human U87MG cells at 20 uM measured after 2 hrs by Western blot analysis. In kind it is cell-based. An outline of the steps:
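eIF2α phosphorylation in U87MG cells after 2 h with 1 µM PACMA31 or 20 µM analogues; tunicamycin 10 µg/mL as comparator. Lysates (Tris/NaCl/Triton/SDS, sonicated) quantified by BCA; 30 µg protein separated on 10% gels, blotted to PVDF, probed for phospho-eIF2α, detected by fluorescence.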

The subject of test [11] is U-87 MG. The experiment in a line: Induction of endoplasmic reticulum stress in human U87MG cells assessed as increase in GRP78 expression at 20 uM measured after 24 hrs by Western blot analysis. The format is functional, cell-based. The conditions noted are these: U-87MG ATCC. An outline of the steps: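 ER-stress immunoblot: 0.5 x 10^6 U87MG cells/well treated for 24 h with 20 µM analogues, 1 µM PACMA31 or DMSO; tunicamycin 10 µg/mL for 2 or 24 h as positive control. Lysis in Tris/NaCl/Triton/SDS buffer with sonication; 30 µg protein on 10% gels, transferred to PVDF, GRP78 probed, fluorescence imaging.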

Test [12] has as its target Eukaryotic translation initiation factor 2 subunit 1 (Homo sapiens) (UniProt P05198). Briefly: Induction of EIF2alpha phosphorylation in human A172 cells at 20 uM measured after 2 hrs by Western blot analysis. In kind it is cell-based. In general terms: In western blotting, separated proteins are transferred to a membrane and probed.
Test [13] concerns A 172. Briefly: Induction of endoplasmic reticulum stress in human A172 cells assessed as increase in GRP78 expression at 20 uM measured after 24 hrs by Western blot analysis. In kind it is functional, cell-based.
Test [14] deals with A 172. Briefly: Antimigratory activity against human A172 cells assessed as reduction in cell migration towards wound area at 10 uM measured after 24 hrs by Giemsa staining based microscopic analysis. In kind it is functional. An outline of the steps: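 A172 cells plated at 50,000 cells/well, incubated overnight at 37 °C, 5% CO2, then held 24 h in serum-free DMEM. A scratch was made, compounds were added, and cells grew 24 h until DMSO-control wells closed. Cells were Giemsa-stained and imaged at 10X.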

Test [15] concerns U-87 MG. The experiment in a line: Effect on PDI expression in human U87MG cells at 20 uM measured after 24 hrs by Western blot analysis. In kind it is functional, cell-based. The conditions noted are these: U-87MG ATCC.
Test [16] has as its system A 172. The experiment in a line: Effect on PDI expression in human A172 cells at 20 uM measured after 24 hrs by Western blot analysis. In kind it is functional, cell-based.
Test [17] has as its system U-87 MG. The experiment in a line: Down regulation of MMP9 expression in human U87MG cells at 10 uM measured after 24 hrs by Western blot analysis. The conditions noted are these: U-87MG ATCC. The format is functional, cell-based.
In test [18] the target is Focal adhesion kinase 1 (Homo sapiens) (UniProt Q05397). The experiment in a line: Effect on FAK phosphorylation in human U87MG cells at 10 uM measured after 24 hrs by Western blot analysis. The format is cell-based.
Sequence of Focal adhesion kinase 1 (Homo sapiens) (Q05397 2-1052 limits assumed): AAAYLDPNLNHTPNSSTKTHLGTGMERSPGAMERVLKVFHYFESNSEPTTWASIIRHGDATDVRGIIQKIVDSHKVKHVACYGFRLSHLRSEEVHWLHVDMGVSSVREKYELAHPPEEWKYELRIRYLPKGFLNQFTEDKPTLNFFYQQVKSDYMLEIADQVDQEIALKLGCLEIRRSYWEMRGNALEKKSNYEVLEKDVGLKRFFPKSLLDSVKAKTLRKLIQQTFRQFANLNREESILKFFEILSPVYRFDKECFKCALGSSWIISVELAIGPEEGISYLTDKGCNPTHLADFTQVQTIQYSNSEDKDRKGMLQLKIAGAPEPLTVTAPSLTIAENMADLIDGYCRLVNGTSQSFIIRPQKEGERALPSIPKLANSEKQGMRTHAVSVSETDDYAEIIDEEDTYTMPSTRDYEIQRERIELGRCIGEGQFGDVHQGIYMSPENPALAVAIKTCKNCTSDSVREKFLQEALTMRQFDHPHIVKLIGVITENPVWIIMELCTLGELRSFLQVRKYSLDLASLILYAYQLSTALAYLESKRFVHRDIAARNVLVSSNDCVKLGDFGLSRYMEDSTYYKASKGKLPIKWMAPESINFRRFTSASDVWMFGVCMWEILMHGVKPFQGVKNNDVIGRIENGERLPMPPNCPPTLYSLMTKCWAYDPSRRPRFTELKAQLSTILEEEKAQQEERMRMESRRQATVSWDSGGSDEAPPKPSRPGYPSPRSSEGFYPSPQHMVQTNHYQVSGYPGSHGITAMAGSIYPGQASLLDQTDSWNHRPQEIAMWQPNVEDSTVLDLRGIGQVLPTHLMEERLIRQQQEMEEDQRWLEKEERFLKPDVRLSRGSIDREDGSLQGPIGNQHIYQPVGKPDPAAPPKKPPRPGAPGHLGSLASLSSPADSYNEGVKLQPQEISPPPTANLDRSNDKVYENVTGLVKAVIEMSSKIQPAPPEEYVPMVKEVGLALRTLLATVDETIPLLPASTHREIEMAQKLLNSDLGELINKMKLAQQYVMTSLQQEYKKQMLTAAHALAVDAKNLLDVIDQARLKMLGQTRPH
The target of test [19] is T1, Protein disulfide-isomerase. Briefly: Inhibition of recombinant human N-terminal His-tagged PDI expressed in Escherichia coli BL21 (DE3) pLysS at 100 uM measured after 1 hr by ANS dye based fluorescence spectra analysis. In outline: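 ANS spectral scan: PDI incubated with 100 μM compounds or matching DMSO in TBS for 1 h at 37 °C. ANS then added and incubated 20 min at 25 °C in the dark. Fluorescence spectrum recorded with excitation 370 nm, emission 400–700 nm.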
Target sequence in this assay (P07237 18-508 limits assumed): as the sequence (P07237 18-508 limits assumed) above

Test [20] has the same target. Briefly: Inhibition of recombinant human N-terminal His-tagged PDI expressed in Escherichia coli BL21 (DE3) pLysS assessed as reduction in enzyme-mediated bovine insulin aggregation at 40 uM measured after 1 hr in presence of 5 mM NAC. In outline: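 Compounds pretreated with NAC for 30 min at 37 °C, then added to the insulin reductase assay at final 40 μM compound with 0, 1, 2 or 5 mM NAC. The assay uses 0.4 μM PDI preincubated 1 h at 37 °C, then DTT and bovine insulin, read at 620 nm, with % activity at 80 min.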
Target sequence in this assay (P07237 18-508 limits assumed): as above

Sequence of Eukaryotic translation initiation factor 2 subunit 1 (Homo sapiens) (P05198 whole entry): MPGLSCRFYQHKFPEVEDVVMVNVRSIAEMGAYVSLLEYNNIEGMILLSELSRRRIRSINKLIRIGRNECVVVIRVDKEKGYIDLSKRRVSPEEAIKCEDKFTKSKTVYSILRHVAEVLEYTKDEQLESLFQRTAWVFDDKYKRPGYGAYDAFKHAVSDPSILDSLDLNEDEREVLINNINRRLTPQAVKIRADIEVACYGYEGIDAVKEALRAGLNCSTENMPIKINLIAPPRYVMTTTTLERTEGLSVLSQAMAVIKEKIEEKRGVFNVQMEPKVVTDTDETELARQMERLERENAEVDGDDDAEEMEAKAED

One may read the IC50 as the point on the concentration scale where inhibition reaches its midpoint. Broadly, the ΔTm is the shift of the melting midpoint relative to a reference. Broadly, the Kd is the free concentration of one partner at which half of the binding sites on the other are occupied at equilibrium, for simple one-to-one binding. For `CCCCCN(CCCCC)S(=O)(=O)c1ccc(C(=O)/C=C/c2cccc(O)c2)cc1`, the IC50 in the test with U-87 MG [1] is 15 µM; in the test on A 172 [2], 11.3 µM; in test [3] it was 7.6 µM. For the same molecule, the inhibition entry with U-87 MG [4] is “Dose-dependent effect”. For the same molecule, the “Ratio IC50” value in [5] is 3.85. Also, the ΔTm in [6] came out at 3.58 °C. In addition, the result (in [7]; in test [8]; in [10]; in the test on U-87 MG [11]; in test [12]; in the test with A 172 [13]) was Active. Besides, the result with A 172 [14] and with U-87 MG [17] was Active. Besides, in [9], the Kd entry is recorded as “Nd(Insoluble)”. Further, the result (in the test with U-87 MG [15]; in the test with A 172 [16]; in test [18]) was inactive. The inhibition result in [19] was “Active”. Moreover, in test [20], the inhibition entry was “inactive”.

For `O=C(/C=C/c1ccc(-c2cccnc2)cc1)c1cccc(O)c1`, the IC50 in the test on U-87 MG [1] worked out at 10.7 µM; in the test with A 172 [2] it was 11 µM; in test [3], 4.9 µM. In addition, the inhibition entry with U-87 MG [4] is “Dose-dependent effect”. Moreover, the “Ratio IC50” value in test [5] is recorded as 4.57. Moreover, the ΔTm in test [6] is 2.83 °C. Moreover, the result (in [7]; in test [8]; in test [10]; in the test on U-87 MG [11]; in test [12]; in the test on A 172 [13]) was Active. Moreover, the result with A 172 [14] and in the test with U-87 MG [17] was Active. Further, the result (in the test on U-87 MG [15]; in the test on A 172 [16]; in test [18]) was inactive. The inhibition entry in test [19] and in test [20] was “Active” in each case.

Take `COC(=O)c1cccc(/C=C/C(=O)c2cccc(O)c2)c1`: the IC50 was 16.5 µM in the test on U-87 MG [1], 19.5 µM with A 172 [2] and 22.7 µM in [3]. In addition, the inhibition result in the test on U-87 MG [4] was “Dose-dependent effect”. Further, the “Ratio IC50” value in test [5] turned out to be 0.77. The ΔTm in test [6] was found to be 1.86 °C. Besides, the result (in test [7]; in test [8]; in test [10]; in the test with U-87 MG [11]; in test [12]; in the test with A 172 [13]) was Active. Further, the outcome in the test with A 172 [14] was Active. In addition, in test [9], the Kd result is “Nd(Insoluble)”. The outcome (in the test on U-87 MG [15]; with A 172 [16]; in [18]) was inactive. The inhibition entry in test [19] was “Active”. The inhibition result in test [20] is “inactive”.

As for `N#Cc1cccc(/C=C/C(=O)c2ccc(O)cc2)c1`, the IC50 in the test with U-87 MG [1] was 10.3 to 10.7 µM; in the test on A 172 [2], 16.8 µM; in [3], 15.7 µM. Further, in the test on U-87 MG [4], the inhibition entry was “Dose-dependent effect”. In addition, the “Ratio IC50” value in test [5] was 5.8. Further, the thermal shift (ΔTm) in test [6] was found to be 2.85 °C. The outcome (in [7]; in the test on U-87 MG [15]; in the test on A 172 [16]; in test [18]) was inactive. Besides, the result (in [8]; in test [10]; with U-87 MG [11]; in test [12]; in the test with A 172 [13]; in the test with A 172 [14]) was Active. In addition, the Kd in [9] (read-out: Kd) amounted to 9.1 µM. In addition, the inhibition result in [19] and in [20] was “Active” throughout.

On to `CCCCCN(CCCCC)S(=O)(=O)c1ccc(C(=O)/C=C/c2cccc(C#N)c2)cc1`, for which the IC50 in the test with U-87 MG [1] came out at 5.6 µM; with A 172 [2], 9 µM; in test [3] it was 5 µM. Also, in the test with U-87 MG [4], the inhibition entry was “Dose-dependent effect”. The “Ratio IC50” value in [5] is 0.67. Besides, the ΔTm in test [6] is 0.52 °C. The result (in test [10]; in the test with U-87 MG [11]; in [12]; in the test with A 172 [13]; in the test with A 172 [14]; with U-87 MG [17]) was Active. Besides, the outcome (with U-87 MG [15]; with A 172 [16]; in test [18]) was inactive.
